The results in this text go back to BindingDB's records for doi:10.1016/j.ejmech.2019.111611 (The University of Queensland, 2019).

A word on the Ki: it is a dissociation constant, usually derived from enzyme kinetics or from competition with a known ligand. Higher therefore signals lower affinity.

Molecules are shown by their SMILES.

For the assay, the target named is T1, Fe(3+)-Zn(2+) purple acid phosphatase (Phaseolus vulgaris, UniProt P80366).
T1 sequence (P80366 whole entry): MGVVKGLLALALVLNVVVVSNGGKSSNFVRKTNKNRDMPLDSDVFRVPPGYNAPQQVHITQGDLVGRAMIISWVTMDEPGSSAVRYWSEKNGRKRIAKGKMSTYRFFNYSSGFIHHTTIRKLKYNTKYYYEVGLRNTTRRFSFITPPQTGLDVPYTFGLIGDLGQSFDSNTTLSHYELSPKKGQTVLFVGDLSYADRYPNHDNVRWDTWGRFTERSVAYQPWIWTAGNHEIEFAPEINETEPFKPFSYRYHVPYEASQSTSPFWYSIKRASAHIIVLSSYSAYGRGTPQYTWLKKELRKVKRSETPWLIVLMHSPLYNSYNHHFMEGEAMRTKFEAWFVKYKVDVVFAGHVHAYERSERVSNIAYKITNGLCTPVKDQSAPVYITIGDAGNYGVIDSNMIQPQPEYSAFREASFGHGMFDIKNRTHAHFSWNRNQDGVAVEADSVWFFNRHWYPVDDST
As to the kind of experiment: Competitive inhibition of red kidney bean PAP using varying levels of pNPP as substrate measured at pH 6.2 by UV-vis spectrophotometric analysis. Summed up: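 Red kidney bean PAP (rkbPAP), purified, at 8.4 nM. p-NPP 1–15 mM in 0.1 M MES pH 6.2 with 25% DMSO, 25 °C. p-Nitrophenol formation followed at 405 nm (Δε 1834.4 mol−1 L cm−1). Inhibitor concentration varied; competitive constant Kic from non-linear regression using a general inhibition equation.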
In turn, `CCCCCCCCCCCCOC(c1cccc2ccccc12)P(=O)(O)O` (stereo unspecified) had a Ki of 4500 nM. In turn, `CCCCCCCCCCCCCCCCOC(c1cccc2ccccc12)P(=O)(O)O` (stereo unspecified) came in with a Ki of 400 nM. In turn, `CCCCCCCCCCCCCCCCCCOC(c1cccc2ccccc12)P(=O)(O)O` (stereo unspecified) displayed an inhibitory constant (Ki) of 500 nM. This Ki and that of the molecule before are within 1.5-fold of each other. To `CCCCCCCCCCCCCCCCCCCCCCOC(c1cccc2ccccc12)P(=O)(O)O` (stereo unspecified) belongs 14000 nM. Turning to `CCCCCCCCCCCCCCOC(c1cccc2ccccc12)P(=O)(O)O` (stereo unspecified), affinity was put at a Ki of 200 nM. As for `CCCCCCCCCCCCCCCCCCCCOC(c1cccc2ccccc12)P(=O)(O)O` (stereo unspecified), the figure is 800 nM.
